{
  "source": "paper PMC6682138",
  "about": "(ACS Omega, 2019)",
  "system": "A549 cells",
  "assay": "MTT cytotoxicity assay, A549",
  "format": "cell-based, human",
  "conditions": "read-out: IC50 A549, 24 h incubation",
  "method_in_brief": "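MTT assay. Cells seeded at 2 × 10^4 per well. A549 and HeLa S3 were maintained in DMEM with 10% FBS, 2 mM L-glutamine and antibiotics at 37 °C, 5% CO2. Test compound in DMSO (0.5%) applied at 100–3.125 μM for 24 h. After a PBS wash, cells received fresh DMEM with MTT (5 mg/mL) for 3–4 h in the dark. DMSO was added and absorbance read at 570 nm. Inhibition % = (A−B)/A × 100 versus untreated control, and IC50 taken from viability–concentration curves.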",
  "data": [
    {"smiles": "N.N.[Cl][Pt][Cl]", "note": "[cisplatin, reference compound]", "values": [
      {"measurement": "IC50", "result": "18 ± 3.1", "unit": "µM"}
    ]}
  ]
}
